The values below come from ChEMBL document CHEMBL4513216, “Probing the Open Global Health Chemical Diversity Library for Multistage-Active Starting Points for Next-Generation Antimalarials” (ACS Infect Dis, 2020).

SMILES strings stand for the structures.

This data set is described as follows: Toxicity liver stage against HepG2, at 10uM. Details: test concentration 10 uM, cell line HepG2-A16-CD81EGFP. As to conditions: human, HepG2-A16-CD81EGFP cells; read-out: INHIBITION
The data set is classed as cell-based. The procedure, abridged: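 Uninfected HepG2-A16-CD81EGFP cells, 3 × 10^3 per well, 1536-well, plated on prespotted compound at 10 μM final, parasite-free screening media added to match infected plates; puromycin 10 μM positive, DMSO 0.5% negative; run in parallel with 48 h PbLuc assay at 37 °C, 5% CO2; viability by CellTiter-Glo luminescence, normalized to controls.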
As to `O=c1cc(Cn2ccnc2)nc2n1CCCN(CC1CCOCC1)C2`, the cytotoxicity at 10 µM worked out at 12.7%.
The same measure for `O=C(c1ccc(S(=O)(=O)N2CCSCC2)cc1)N1CCCCCC1`: 13.9%.
For `O=C(c1cnn2c(-c3ccco3)ccnc12)N1CCCCCC1`, the cytotoxicity at 10 µM is 14.4%.
For the compound `O=C(C1CCCCC1)N1CCC2(CC1)OCCO2`, the cytotoxicity at 10 µM is 9.77%.
Consider `CCN1C(=O)CC(c2cnn(C)c2)C12CCN(C(=O)c1ccc[nH]1)CC2` (configuration not stated), for which the cytotoxicity at 10 µM is 8.82%.
The value for `Cc1cc(C)c(CNC(=O)NC(C)c2ccc3c(c2)CCC3)c(=O)[nH]1` (configuration not stated) was 27.4%.
The same measure for `O=C(NCc1ccccc1)[C@H]1C[C@H]2CN(S(=O)(=O)C3CC3)C[C@@H]1O2`: 1.59%; for `COc1cccc(OC2CN(C(=O)CCn3cnnn3)C2)c1`: -0.0726%; for `O=C(c1cc[nH]n1)N(Cc1cccc(O)c1)CC1CC1`: 8.27%.
The value for `Cc1ccc(-n2nnc(C(=O)NC(C)C)c2C2CC2)cc1` was -3.37%.
Regarding `CC(=O)c1cccc(-c2c[nH]c(C)n2)c1`, the cytotoxicity at 10 µM is -0.916%.
The value for `CCc1ncnc(N(C)CC2CCCCO2)c1F` (configuration not stated) was 3.17%; that for `CN(C)C(=O)C1CN(Cc2ccc(C#N)cc2)c2ccccc2O1` (configuration not stated) was 6.47%.
The value for `CN(C)C(=O)C1CN(Cc2c[nH]cn2)CCN(C2CCOCC2)C1` (configuration not stated) was -5.97%; that for `CS(=O)(=O)NCCC(=O)NCc1cccnc1-n1cnc2ccccc21` was -0.0143%; that for `Cc1cnc(Nc2cccc(C3CCCN3C(=O)CO)n2)s1` (configuration not stated) was -30.6%.
Turning to `CC(O)c1cccc(-n2c(CCC(=O)O)nc3ccccc32)c1` (configuration not stated), the cytotoxicity at 10 µM came out at 2.16%.
On to `Cn1ncc2c1CCCN(C(=O)C1CCCC1)C2`, for which the cytotoxicity at 10 µM stood at 4.13%.
On to `NC(=O)C(NCCc1ccc(Cl)s1)c1ccccc1` (configuration not stated), for which the cytotoxicity at 10 µM was 6.13%.
The value for `COCCC(=O)N1CCCC(CCC(=O)NCc2ccccc2F)C1` (configuration not stated) was 11%; that for `Cc1[nH]c2ccc(C(=O)N3C[C@@H](O)[C@H](N4CCOCC4)C3)cc2c1C` was -21.3%.
The same measure for `O=C(NCC1(O)COCCN(Cc2cccc(O)c2)C1)c1cscn1` (configuration not stated): -2.28%; for `CS(=O)(=O)Cc1nc(CNc2ccc(F)c(F)c2)cs1`: -6.92%; for `Cc1cc(CNc2ccnn2C)ccc1-n1cncn1`: -43.2%.
For the compound `Cc1cc(F)ccc1-c1cc(NCCO)nc2[nH]ccc12`, the cytotoxicity at 10 µM worked out at 21.7%.
The same measure for `N[C@@H]1CCCN(C(=O)Cc2c[nH]c3ccccc23)[C@H]1c1ccccc1F`: 7.45%.
The same measure for `CCOc1ccc(CC(=O)N2CCCC2c2cc(C)on2)cc1` (configuration not stated): -46%; for `CN1CCC(Oc2ccc(-n3ccnc3-c3nccn3C)cc2)CC1`: -7.41%.
The same measure for `COc1coc(CN2CCCC(CCc3c(F)cccc3F)C2)cc1=O` (configuration not stated): 1.18%; for `Cn1cc(C(=O)Nc2ccc3c(c2)CN(C(=O)c2ccco2)CC3)nn1`: 0.0452%.
As to `Cc1ccc(CC(=O)NCC(O)c2cc(Cl)cc(Cl)c2)cn1` (configuration not stated), the cytotoxicity at 10 µM is -3.69%.
For `COc1cccc(CSc2nnc(C)n2CC(N)=O)c1`, the cytotoxicity at 10 µM worked out at 3.59%.
On to `CC(Cn1cncn1)NC(=O)c1cn(Cc2ccccc2F)nn1` (configuration not stated), for which the cytotoxicity at 10 µM is -1.62%.
Regarding `Cc1cn2nc(N3CCCC3Cn3nc(C)cc3C)sc2n1` (configuration not stated), the cytotoxicity at 10 µM is -1.32%.
The value for `Cc1csc(Nc2nccnc2C2CCCN2S(C)(=O)=O)n1` (configuration not stated) was -3.69%.
With `CC1(C)CC(CC(=O)N2CC(C)(C)[C@@](C)(O)C2)CC(C)(C)N1`, the cytotoxicity at 10 µM is -4.84%.
The value for `Cc1ncc2c(n1)CN(CCOc1ccc3c(c1)CCC(=O)N3)CC2` was -8.12%.
The value for `Cc1nc(CN2CCC2(CCCc2ccccn2)C(=O)N(C)C)co1` (configuration not stated) was 11.4%; that for `Cc1c(F)cccc1NC(=O)N(C(C)CS(C)(=O)=O)C1CC1` (configuration not stated) was 8.29%; that for `CC(=O)N1CC2(CCNCC2)c2cc(C)ccc21` was -73.2%.
The same measure for `CC(=O)N1CCc2nc(-c3ccccc3)nc(NC(C)C)c2CC1`: -119%.
Take `CS(=O)(=O)CCN1CCC(=Cc2ccccc2)CC1`: the cytotoxicity at 10 µM was -2.99%.
Turning to `Cc1cc(C(=O)N2CCCC2c2nc(C)cc(O)n2)on1` (configuration not stated), the cytotoxicity at 10 µM is -15.2%.
The same measure for `COc1cccc(CN2CCCC2c2cccc(F)c2)c1OC` (configuration not stated): 6.01%; for `COc1ccc(N(CCC(N)=O)C(=O)CSc2ccc(F)c(F)c2)cc1`: 4.13%.
On to `CN1C(=O)CC(c2cnn(C)c2)C12CCN(C(=O)c1cscn1)CC2` (configuration not stated), for which the cytotoxicity at 10 µM was -76.6%.
The value for `Cc1ccc2c(n1)N(C)CCN(C(=O)C1CC1)C2` was -2.15%.
As for `CC(=O)NCCc1ncnn1-c1ccc(F)c(Cl)c1`, the cytotoxicity at 10 µM was -15%.
The same measure for `O=C(c1ccc(CNC2CCSC2)cc1)N1CCCC1` (configuration not stated): -4.05%.
The same measure for `COCCN(C)C[C@@H]1CN(C(=O)C(C)(C)c2ccccc2)C[C@@H]1CO`: 16.7%; for `C=C(C)CN(CC)C(=O)c1cc(F)ccc1N1CCN(C)CC1`: -1.18%; for `CCN(CC)c1nc(C)cc(C(=O)Nc2cccc(C(N)=O)c2)n1`: 14.9%.
Consider `Cn1ncc(C(=O)N2CCN(CCS(C)(=O)=O)CC2)c1Cl`, for which the cytotoxicity at 10 µM is 4.33%.
Regarding `O=C(COC1CCCCC1)Nc1ccn(Cc2ccccn2)n1`, the cytotoxicity at 10 µM is 0.38%.
The same measure for `CCNC(=O)CS(=O)(=O)NC1CCC(C)CC1` (configuration not stated): -4.57%; for `CCN(CC)CCC(=O)N1CCc2c(nc(N(C)C)nc2N(C)C)C1`: -14.4%.
The value for `Cc1nn(C)cc1CN(C)Cc1cc2c(cc1OC(F)F)OCO2` was -3.53%; that for `Cc1nn(C2CCS(=O)(=O)C2)c(O)c1Cc1cccc(Cl)c1` (configuration not stated) was -46.9%; that for `COc1ccc(S(=O)(=O)Nc2cnc(N(C)C)nc2)cc1` was -4.45%.
The value for `COc1ccc(NC(=O)C(C)(C)C)cc1OCc1cccnc1` was -41.1%; that for `O=C(NCCCNC(=O)c1ccccc1)Nc1ccc(F)cc1F` was 5.55%; that for `COCC1c2c(cnn2CC2CC2)CCN1Cc1ccsc1` (configuration not stated) was 6.75%.
On to `Cc1csc(NC(=O)CN2CCc3c(nc(C4CC4)n3C)C2)n1`, for which the cytotoxicity at 10 µM is -6.6%.
For the compound `CNC(=O)C1CCCCN1C(=O)CCn1cnc2sccc2c1=O` (configuration not stated), the cytotoxicity at 10 µM was -7.18%.
For the compound `C=C(C)CNC1CCCN(Cc2noc(C3CC3)n2)C1` (configuration not stated), the cytotoxicity at 10 µM was -4.56%.
The same measure for `CC(C)[C@@H]1CN(Cc2ccccc2C#N)C[C@H]1NC(=O)N(C)C`: -12.3%; for `COc1cc(C2c3c(n[nH]c3C)N=C3COC(=O)C32)cc(Br)c1O` (configuration not stated): 75.4%; for `O=C1NCCN1C1CCN(Cc2nc(-c3ccc(F)cc3)no2)CC1`: 44.1%.
In the case of `Cn1cnnc1-c1cncc(NCc2cccc3c2OC(C)(C)C3)c1`, the cytotoxicity at 10 µM was 7.84%.
With `OCc1cc2ccccc2nc1N1CCCC1`, the cytotoxicity at 10 µM is -8.82%.
As for `Cc1ccc2nc(C)cc(NCCNS(=O)(=O)c3cccnc3)c2c1`, the cytotoxicity at 10 µM is 13.5%.
Take `Cc1cc(C)n(CC2CCCCN2CCCS(=O)(=O)N(C)C)n1` (configuration not stated): the cytotoxicity at 10 µM stood at 2.32%.
